# Yeast growth inh – chemicals that inhibit yeast BB579 growth in restrictive medium (lifespan-shortening candidates). S. cerevisiae BB579 growth, OD615, 48 h. inhibition, % at 10 µM. 0.51% of 140,000 active;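 active = inhibition above a set limit, 3 SD over the mean compound inhibition, cut at about 44% in these data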
#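 Test system: S. cerevisiae DeaD strain BB579 yeast; Medium: restrictive CSMM-D medium; Compound: one dose, 10 µM compound with 0.25% DMSO; Incubation: 4 h cell preincubation, 48 h compound exposure, 30 °C humidified; Signal: OD at 615 nm; Benchmarks: amphotericin B at 10 µg/mL as positive control.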
# Yeast lifespan up – yeast lifespan extension; S. cerevisiae growth with nicotinamide, OD615; deaD strain in restrictive glucose medium; inhibition of the nicotinamide effect, % at 10 µM; 0.68% of 130,000 active; AID 775;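 active = inhibition above a set limit, placed 3 SD over the median of all compounds, cut at about 26% in these data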;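 also: 0% = nicotinamide-treated wells and 100% = cells grown without nicotinamide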
#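 assay system = DeaD-strain S. cerevisiae | buffer or medium = restrictive glucose medium | reagent = 1.5 mM nicotinamide | compound = 10 µM single point, 0.25% DMSO | incubation = 48 h compound exposure at 30 °C, humidified | signal = OD615 measurement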
# RAM inhibit – inhibitors of the yeast RAM network; S. cerevisiae dse1pr::URA3 reporter, 5-FOA growth OD615, 2 d; analog-sensitive cbk1-as2 kinase mutant strain; inhibition, % at 50 µM; 1.8% of 190,000 active; AID 868;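 active = inhibition above a set limit, 3 SD over mean compound inhibition, cut at about 8.4% in these data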;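 also: 0% = DMSO-only wells with no growth and 100% = 10 µM 1-NA-PP1 full growth; inhibition rescues growth on 5-FOA so higher OD means more RAM inhibition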
# INS promoter inh – TRM-6 insulin promoter activity inhibition. TRM-6 cells, insulin promoter-eGFP reporter, imaging; reporter expression induced with tamoxifen. inhibition, % at 2 µM. AID 1273. 0.9% of 130,000 active;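 active = inhibition above the mean plus 3 SD, with well images judged a real hit on visual review, cut at about 60% in these data, passing the limit was not always enough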
# HMGR II inh – E. faecalis class II HMG-CoA reductase inhibition; inhibition, % at 10 µM; 0.41% of 190,000 active; purified E. faecalis HMGR, NADPH absorbance 340 nm kinetic;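 active = inhibition above a set limit, the median over all tested compounds plus 3 SD, cut at about 9.5% in these data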;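 also: enzyme runs in reverse so mevalonate oxidation gives rising NADPH absorbance; 0% = complete reaction with DMSO and 100% = background rate lacking mevalonate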
# RAM efflux-def – RAM network inhibition, efflux-deficient strain. shares compounds with RAM inhibit. S. cerevisiae efflux-deficient reporter strain, 5-FOA growth OD615, 2 days. max inhibition, %. 1,200 tested, under 10 active. AID 1305; call rule not given here;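 also: plate controls were vehicle for no effect and reference inhibitor for full effect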
# An asterisk follows results filed as active; x = no result given. Compounds with a hit are over-represented: about 3.7% of the library has one in this group of screens.
SMILES,Yeast growth inh,Yeast lifespan up,RAM inhibit,INS promoter inh,HMGR II inh,RAM efflux-def
CCOC(=O)c1c(C)[nH]c(C)c1C(=O)COC(=O)/C=C/c1cccc(C(F)(F)F)c1,-6.6,-1.1,22.7*,13.7,3.6,2.7
O=C(COc1ccc([N+](=O)[O-])cc1Cl)NCC1CCCO1 (stereo not given),x,x,1.4,x,1.4,x
Cc1ccc(S(=O)(=O)N(CCCO)CC(O)CON=C2c3ccccc3-c3ccccc32)cc1 (stereo not given),-25.3,-0.8,13.3*,x,1.0,3.3
CC(=O)Nc1ccc(-c2cc(-c3ccc(NC(C)=O)cc3)nc(-c3ccc(NC(C)=O)cc3)n2)cc1,-62.9,8.0,11.8*,-16.7,-3.0,4.7
NS(=O)(=O)c1ccc(NC(=O)COC(=O)COc2ccccc2)cc1,x,x,0.6,16.7,-4.2,x
O=C(c1oc2ccccc2c1CSCc1ccccc1)N1CCN(c2ncccn2)CC1,-33.8,-6.1,12.4*,0.0,-1.2,1.5
COc1ccc(CCNc2ccc(N3C(=O)CC(C)C3=O)cc2[N+](=O)[O-])cc1OC (stereo not given),x,x,2.0,-21.4,-0.9,x
Cc1c(NS(=O)(=O)c2ccc(NCCN3CCOCC3)c([N+](=O)[O-])c2)c(=O)n(-c2ccccc2)n1C,x,x,2.5,x,-0.7,x
COC(=O)c1c(N2C(=O)[C@H]3[C@@H](C2=O)[C@]2(C(=O)Nc4ccc(C)cc42)N2CCC[C@@H]32)sc(C)c1C,x,x,1.4,-75.0,0.2,x
CC(C)COC(=O)/C(C#N)=C/c1cn(Cc2ccccc2)c2ccccc12,-36.5,4.8,19.0*,x,-4.5,10.7
O=C(Cc1ccsc1)Nc1ccc(S(=O)(=O)C(F)F)cc1,x,x,2.3,x,-3.7,x
CCOC(=O)C1=C(N)OC2=C(C(=O)CC(C)(C)C2)C1c1ccc(C)s1 (stereo not given),x,x,16.7*,-63.6,3.9,2.2
CCCCOc1ccc(C(=O)N/C(=C\c2ccc(OC)cc2)C(=O)OCc2ccco2)cc1,-60.7,0.8,12.3*,x,0.8,6.6
Cc1c([N+](=O)[O-])nnn1-c1cc(Cl)cc(Cl)c1,x,x,1.6,26.7,-3.9,x
CCCCN1C(=O)/C(=C/C=C2/CC(C)(C)CN2C)SC1=S,-47.1,-1.4,11.9*,-270.4,-5.5,1.5
COc1ccc(CNS(=O)(=O)NCc2ccc(C)cc2)cc1,x,x,1.6,46.1,-3.7,x
COc1ccnc(N2CCN(c3ccc(Cl)cc3)CC2)c1C#N,-14.4,-10.9,14.2*,-18.5,1.8,3.6
CCOc1ccc2nc(SCC(=O)c3ccccc3)sc2c1,-77.8,-8.7,15.6*,2.8,-1.3,2.1
COc1ccc(-n2cccc2/C=C2\C(=N)N3N=C(c4ccco4)SC3=NC2=O)cc1,x,x,2.3,-25.0,-5.1,x
O=C(OCc1ccccc1)C1=[N+]([O-])OC(C(=O)OCc2ccccc2)C1c1c[nH]c2ccccc12 (stereo not given),-92.3,-7.5,11.7*,17.9,2.0,3.9
COc1cccc(/C=N/NC(=O)c2nc(-c3ccccc3)cc(-c3ccccc3)n2)c1,-23.6,-1.8,2.7,3.3,3.0,x
COc1cc(OC)cc(C(=O)NCc2cc(C)nc3ccccc23)c1,x,x,3.7,0.0,-3.1,x
O=C(NCc1ccccn1)C1CN(S(=O)(=O)c2ccccc2)CCN1S(=O)(=O)c1ccccc1 (stereo not given),x,x,3.0,x,4.3,x
CCCSc1nc(NCc2ccco2)c2c3c(sc2n1)COC(C)(C)C3,-30.6,-22.1,12.8*,-2.9,-5.2,6.7
COC(=O)C1=C(C)N(CC2CC2)C(=O)N[C@H]1c1ccc(Br)cc1,-35.5,8.0,1.9,-10.0,-3.2,x
SMILES,Yeast growth inh,Yeast lifespan up,RAM inhibit,INS promoter inh,HMGR II inh,RAM efflux-def
CC(C)OCCCNC(=O)C(NS(=O)(=O)c1ccc2c(c1)c(=O)n(C)c(=O)n2C)c1ccccc1 (stereo not given),x,x,13.4*,x,-2.0,2.6
Cc1ccc(COC(=O)c2nn(-c3ccccc3)nc2N)cc1,x,x,5.8,33.3,-2.8,x
C=C(CC1([C@@H](NP(=O)(c2ccccc2)c2ccccc2)[C@H]2C[C@@H]2CCCC)CC1)c1ccccc1,-21.2,3.8,21.2*,-19.1,3.8,7.5
Cc1ccc(-n2c(SCC(=O)N3CCCc4ccccc43)nnc2-c2cccnc2)c(C)c1,-54.6,6.2,12.5*,-100.0,-3.3,1.2
Cc1cccc(OCCC(=O)Nc2ccc(S(=O)(=O)N3CCCC3)cc2)c1,-22.8,-7.2,3.9,7.1,-1.7,x
CN(C)c1oc(-c2ccc(OCc3ccccc3)cc2)nc1C#N,-24.2,-20.0,14.2*,-64.3,0.0,2.5
COc1ccccc1N(CC(O)COc1ccc(C)cc1)S(=O)(=O)c1ccccc1 (stereo not given),-16.7,6.2,12.4*,x,-1.9,1.6
CCCC[C@@H]1CNC(=S)N1CCCC,x,x,-0.3,x,0.1,x
CCOC(=O)C1=C(c2ccccc2)N=c2s/c(=C\c3cc(OC)c(OC)c(OC)c3)c(=O)n2C1c1cccs1 (stereo not given),-12.3,-14.6,12.4*,3.3,0.2,4.2
CC(C)OC(=O)/C(C#N)=C/c1cn(Cc2ccccc2)c2ccccc12,-45.9,-1.0,15.8*,x,-2.4,6.4
Oc1oc(-c2cccc3ccccc23)nc1C=NCc1ccccc1,-30.7,-0.6,2.9,21.4,4.2,x
Cc1ccc([N+](=O)[O-])cc1NC(=O)c1ccccc1,x,x,1.2,x,-2.4,x
Cn1c(SCC(=O)N2CCc3ccccc32)nnc1-c1ccc(S(=O)(=O)N2CCCC2)cc1,-15.4,0.8,11.7*,-19.4,-2.1,2.6
COc1ccc(N(CC(=O)NCc2ccc(C)cc2)S(=O)(=O)c2c(C)nn(C)c2C)cc1,-29.1,1.3,15.1*,-66.7,-0.4,2.6
COC(=O)c1ccc(OCC(O)CN(CCO)CCO)cc1 (stereo not given),-38.2,-3.2,1.3,x,0.0,x
COc1ccccc1C(=O)N1c2ccccc2Sc2ccccc21,-21.8,18.5,3.7,-38.5,0.9,x
Cc1ccc(S(=O)(=O)N2CCC(C)CC2)cc1[N+](=O)[O-],x,x,22.5*,x,-2.3,1.6
COc1cccc(CNC(=O)CCC2CCCN(C(=O)c3ccc(OC)c(F)c3)C2)c1 (stereo not given),x,x,1.5,x,-1.6,x
COc1ccc(/C=C/C(=O)N(C)c2ccccc2C(=O)O)cc1,x,x,-0.9,20.0,-0.1,x
COc1cc(-c2nnc(-c3ccccc3)o2)cc(OC)c1OC,6.0,x,23.0*,68.8,-3.1,3.0
c1ccc2[nH]c(-c3ccncc3)nc2c1,x,x,0.6,x,-2.6,x
COc1ccccc1Nc1ccc(C(=O)NCc2cccs2)cn1,x,x,0.6,30.8,2.1,x
Cc1cccc(OCCC(=O)Nc2ccc(C)c(S(=O)(=O)N3CCCCC3)c2)c1,-38.4,5.4,15.5*,-65.1,2.1,2.1

# Bioassay records from PubChem BioAssay.
